Measured values published in ChEMBL document CHEMBL1221249, “Synthesis and in vitro binding studies of piperazine-alkyl-naphthamides: impact of homology and sulphonamide/carboxamide bioisosteric replacement on the affinity for 5-HT1A, alpha2A, D4.2, D3 and D2L receptors” (Bioorg Med Chem Lett, 2010).

Tests used:
[1] = molecular target: D(3) dopamine receptor (Rattus norvegicus) (UniProt P19020); test: Displacement of [3H]-spiperone from rat D3 receptor after 60 mins
D(2) dopamine receptor [2] = molecular target: T1, D(2) dopamine receptor (Homo sapiens, UniProt P14416); test: Displacement of [3H]spiperone from human D2L receptor after 60 mins
Method in brief: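 Cloned human D2L receptor membranes from transfected cells were incubated 60 min at 27 °C with [3H]-spiperone (0.2 nM). Buffer was 50 mM Tris-HCl pH 7.4 with 10 mM MgCl2 and 1 mM EDTA, and haloperidol (10 µM) defined non-specific binding. Bound radioactivity was collected on 0.3% PEI-soaked GF/C filters and measured by scintillation counting.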

D(3) dopamine receptor = D(3) dopamine receptor (Rattus norvegicus, UniProt P19020); test: Displacement of [3H]spiperone from rat dopamine D3 receptor after 60 mins
[3] = molecular target: D(4) dopamine receptor (Homo sapiens) (UniProt P21917); test: Displacement of [3H]-YM-09151-2 from human D4.2 receptor after 60 mins
[4] = molecular target: 5-hydroxytryptamine receptor 1A (Homo sapiens) (UniProt P08908); test: Displacement of [3H]8-OH-DPAT from human 5-HT1A receptor after 60 mins
D(2) dopamine receptor [5] = molecular target: T1, D(2) dopamine receptor; test: Displacement of [3H]spiperone from human D2L receptor at 1 uM after 60 mins

Sequence of D(3) dopamine receptor (P19020 whole entry): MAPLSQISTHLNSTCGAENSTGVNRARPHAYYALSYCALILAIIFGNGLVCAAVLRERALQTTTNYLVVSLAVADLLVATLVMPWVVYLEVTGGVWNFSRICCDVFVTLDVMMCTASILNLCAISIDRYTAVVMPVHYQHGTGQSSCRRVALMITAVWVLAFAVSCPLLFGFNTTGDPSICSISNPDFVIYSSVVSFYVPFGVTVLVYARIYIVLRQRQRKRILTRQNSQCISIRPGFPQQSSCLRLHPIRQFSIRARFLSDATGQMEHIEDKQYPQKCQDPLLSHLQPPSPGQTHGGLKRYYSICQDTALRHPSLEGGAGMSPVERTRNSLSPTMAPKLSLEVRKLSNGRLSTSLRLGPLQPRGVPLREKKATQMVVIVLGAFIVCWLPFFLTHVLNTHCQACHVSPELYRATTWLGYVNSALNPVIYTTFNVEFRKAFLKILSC
Sequence of 5-hydroxytryptamine receptor 1A (Homo sapiens) (P08908 whole entry, looked up): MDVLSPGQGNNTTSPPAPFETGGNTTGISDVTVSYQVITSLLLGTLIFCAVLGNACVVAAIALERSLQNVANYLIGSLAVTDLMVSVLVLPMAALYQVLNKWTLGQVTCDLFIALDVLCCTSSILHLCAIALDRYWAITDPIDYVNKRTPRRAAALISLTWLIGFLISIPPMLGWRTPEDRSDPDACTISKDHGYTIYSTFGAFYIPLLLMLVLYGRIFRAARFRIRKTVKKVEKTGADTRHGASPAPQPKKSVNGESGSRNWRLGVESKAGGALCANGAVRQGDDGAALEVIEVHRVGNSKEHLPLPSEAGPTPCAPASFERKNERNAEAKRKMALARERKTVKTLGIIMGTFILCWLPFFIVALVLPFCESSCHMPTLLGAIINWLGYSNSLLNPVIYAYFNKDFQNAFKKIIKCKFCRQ
Sequence of D(4) dopamine receptor (Homo sapiens) (P21917 whole entry, looked up): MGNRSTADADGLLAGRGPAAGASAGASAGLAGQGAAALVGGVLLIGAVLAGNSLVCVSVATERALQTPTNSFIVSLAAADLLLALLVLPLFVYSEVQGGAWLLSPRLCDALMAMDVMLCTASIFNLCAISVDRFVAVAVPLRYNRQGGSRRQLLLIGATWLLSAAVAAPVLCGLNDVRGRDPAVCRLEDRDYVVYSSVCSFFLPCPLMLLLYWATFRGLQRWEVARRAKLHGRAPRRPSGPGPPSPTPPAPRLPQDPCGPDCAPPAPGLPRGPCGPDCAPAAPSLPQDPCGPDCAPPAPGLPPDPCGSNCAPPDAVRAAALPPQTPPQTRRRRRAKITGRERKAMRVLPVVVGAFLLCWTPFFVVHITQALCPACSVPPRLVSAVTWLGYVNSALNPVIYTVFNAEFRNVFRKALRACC
T1 sequence (P14416 whole entry): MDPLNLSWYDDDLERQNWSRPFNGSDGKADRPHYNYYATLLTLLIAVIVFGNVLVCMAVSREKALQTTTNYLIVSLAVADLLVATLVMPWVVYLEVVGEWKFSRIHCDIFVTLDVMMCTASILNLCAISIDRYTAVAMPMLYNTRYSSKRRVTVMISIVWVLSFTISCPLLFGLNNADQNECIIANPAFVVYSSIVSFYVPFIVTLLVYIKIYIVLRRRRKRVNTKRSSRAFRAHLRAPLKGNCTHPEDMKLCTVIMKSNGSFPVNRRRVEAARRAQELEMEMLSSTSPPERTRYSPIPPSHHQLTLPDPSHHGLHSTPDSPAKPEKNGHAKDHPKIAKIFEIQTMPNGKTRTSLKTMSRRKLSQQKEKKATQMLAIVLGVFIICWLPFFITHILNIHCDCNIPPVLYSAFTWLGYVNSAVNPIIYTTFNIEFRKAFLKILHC

Structure (SMILES) | Ki [1] [µM] | Ki (D(2) dopamine receptor [2]) [µM] | Ki (D(3) dopamine receptor) [µM] | Ki [3] [µM] | Ki [4] [µM] | inhibition (D(2) dopamine receptor [5]) [%]
COc1ccccc1N1CCN(CCCCNS(=O)(=O)c2ccc3ccccc3c2)CC1 | 0.0275 | 0.0465 | 0.079 | 0.062 | 0.0041 | 
COc1ccccc1N1CCN(CCNS(=O)(=O)c2ccc3ccccc3c2)CC1 | 0.056 |  | 0.348 | 0.0244 | 0.00519 | 44
COc1ccccc1N1CCN(CCCCCNS(=O)(=O)c2ccc3ccccc3c2)CC1 | 0.0125 | 0.438 | 0.084 |  |  | 
COc1ccccc1N1CCN(CCCCCCNS(=O)(=O)c2ccc3ccccc3c2)CC1 | 0.00197 | 0.099 | ≤ 0.045 | 0.00962 | 0.00287 | 
COc1ccccc1N1CCN(CCCCCNC(=O)c2ccc3ccccc3c2)CC1 | 0.013 | 0.254 | 0.00936 | 0.054 | 0.0111 | 

Second part, the compound after the results:

Ki [1] [µM] | Ki (D(2) dopamine receptor [2]) [µM] | Ki (D(3) dopamine receptor) [µM] | Ki [3] [µM] | Ki [4] [µM] | inhibition (D(2) dopamine receptor [5]) [%] | Structure (SMILES)
0.066 | 0.89 | 0.113 |  |  |  | COc1ccccc1N1CCN(CCNC(=O)c2ccc3ccccc3c2)CC1
 |  |  |  |  | 30 | COc1ccccc1N1CCN(CCCCNC(=O)c2ccc3ccccc3c2)CC1
0.0585 | 0.132 | 0.101 | 0.112 | 0.00464 |  | COc1ccccc1N1CCN(CCCNS(=O)(=O)c2ccc3ccccc3c2)CC1
0.175 |  | 0.071 | 0.0178 | 0.00459 | 46 | COc1ccccc1N1CCN(CCCNC(=O)c2ccc3ccccc3c2)CC1
0.00056 | 0.121 | 0.096 |  |  |  | COc1ccccc1N1CCN(CCCCCCNC(=O)c2ccc3ccccc3c2)CC1
